According to PMC6839502 (Journal of Alzheimer's Disease, 2019):
Values joined by “and” are separate entries in the source; they are usually repeats but may differ in a detail not shown here. Equal values may be shown once. “Also recorded” adds a separate entry of the source. Read-outs that look alike come from different tables or passages of the source.

Experiments:
CSF Aβ fragments = assay: CSF Aβ fragments, sAβPPα and sAβPPβ after multiple doses; format: in vivo, human; details: healthy adults
Summary of the method: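 Healthy adults (18–55 y), randomized double-blind placebo-controlled, oral QD for 14 days, fasted on Days 1, 7, and 14. Lumbar-puncture CSF was taken on Day –3 (B8271004) or Day 0 (B8271001) and on Day 15, 24 h post last dose. Total Aβ was measured by DELFIA (LLOQ 391.0 pg/mL). Ln change from baseline was analysed by ANCOVA with treatment as a fixed effect and ln baseline as covariate, then converted to percent change versus pooled placebo with 2-sided 80% CI.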

plasma Aβ fragments = assay: Plasma Aβ fragments after single and multiple doses; format: in vivo, human; details: 275 mg, on Day 1
Summary of the method: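 Healthy adults, oral QD dosing versus placebo, Part B. Pre-dose blood was drawn on Days 1, 2, 4, 7, 10, and 14. Plasma Aβ1–40 was measured by DELFIA (LLOQ 12.1 pg/mL). Log change from baseline was analysed by mixed-model repeated measures: treatment, time, and their interaction as fixed effects, subject as random effect, and log baseline as covariate. Results were expressed as placebo-adjusted reduction.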

CSF Aβ1–40 and Aβ1–42 = assay: Population PK/PD model of CSF Aβ1–40 and Aβ1–42; design: species or system human; details: in approximately 50% of subjects, simulated
Summary of the method: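 Population PK/PD model built on pooled data from both studies: CSF Aβ at baseline plus one steady-state trough value. Indirect-response model in which plasma drug concentration lowers the Aβ production rate. Population PK parameters were fixed. CSF turnover rates were fixed at 0.084/h (Aβ1–40) and 0.12/h (Aβ1–42), taken from a separate serial-CSF study.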

[1] = Safety and tolerability in study B8271007; format: in vivo, human; details: 100 mg QD
[2] = ECG QTcF change in SAD and MAD studies; format: in vivo, human
BACE1 over BACE 2 [3] = details: radioligand binding assay; cited from earlier work
BACE1 over BACE 2 [4] = details: fluorescence polarization (FP) assay; cited from earlier work
pigmented C57BL/6J mice = details: long-term toxicology studies / 3 weeks of treatment in pigmented C57BL/6J mice; cited from earlier work
dogs = details: long-term toxicology / chronic dosing for up to 9 months; cited from earlier work
Aβ40 and Aβ42 = details: animal studies, subcutaneous administration; cited from earlier work
hERG = details: in vitro and in vivo preclinical safety and toxicology studies; cited from earlier work
CYP3A4/5 = details: in vitro experiments; ref data on file; cited from earlier work

C[C@H]1C[C@H]2CSC(N)=N[C@@]2(c2nc(NC(=O)c3ccc(OC(F)F)cn3)cs2)CO1 [PF-06751979]
CSF Aβ1–38 percent change from baseline to Day 15 (2-sided 80% CI) (CSF Aβ fragments; 50 mg QD 14 days, B8271001): –58.4 (–61.34, –55.28) % | CSF Aβ1–40 percent change from baseline to Day 15 (2-sided 80% CI) (CSF Aβ fragments; 50 mg QD 14 days, B8271001): –70.2 (–74.20, –65.52) % | CSF Aβ1–40 placebo-adjusted percent change from baseline to Day 15 (2-sided 80% CI) (CSF Aβ fragments; 50 mg QD 14 days, B8271001): –68.1 (–75.87, –57.86) % | CSF Aβ1–42 percent change from baseline to Day 15 (2-sided 80% CI) (CSF Aβ fragments; 50 mg QD 14 days, B8271001): –71.9 (–74.97, –68.57) % | CSF Aβ total percent change from baseline to Day 15 (2-sided 80% CI) (CSF Aβ fragments; 50 mg QD 14 days, B8271001): –64.0 (–66.62, –61.25) % | CSF Aβx-38 percent change from baseline to Day 15 (2-sided 80% CI) (CSF Aβ fragments; 50 mg QD 14 days, B8271001): –60.2 (–63.42, –56.67) % | CSF Aβx-40 percent change from baseline to Day 15 (2-sided 80% CI) (CSF Aβ fragments; 50 mg QD 14 days, B8271001): –60.4 (–63.71, –56.76) % | CSF Aβx-42 percent change from baseline to Day 15 (2-sided 80% CI) (CSF Aβ fragments; 50 mg QD 14 days, B8271001): –64.3 (–67.21, –61.11) % | CSF sAβPPα percent change from baseline to Day 15 (2-sided 80% CI) (CSF Aβ fragments; 50 mg QD 14 days, B8271001): 48.4 (38.56, 58.98) % | CSF sAβPPβ percent change from baseline to Day 15 (2-sided 80% CI) (CSF Aβ fragments; 50 mg QD 14 days, B8271001): –70.6 (–72.23, –68.93) % | CSF Aβ1–38 percent change from baseline to Day 15 (2-sided 80% CI) (CSF Aβ fragments; 125 mg QD 14 days, B8271004): –80.3 (–81.51, –79.06) % | CSF Aβ1–40 percent change from baseline to Day 15 (2-sided 80% CI) (CSF Aβ fragments; 125 mg QD 14 days, B8271004): –85.5 (–86.45, –84.38) % | CSF Aβ1–40 placebo-adjusted percent change from baseline to Day 15 (2-sided 80% CI) (CSF Aβ fragments; 125 mg QD 14 days, B8271004): –83.8 (–85.65, –81.78) % | CSF Aβ1–42 percent change from baseline to Day 15 (2-sided 80% CI) (CSF Aβ fragments; 125 mg QD 14 days, B8271004): –86.4 (–87.40, –85.28) % | CSF Aβ total percent change from baseline to Day 15 (2-sided 80% CI) (CSF Aβ fragments; 125 mg QD 14 days, B8271004): –80.1 (–81.01, –79.18) % | CSF Aβx-38 percent change from baseline to Day 15 (2-sided 80% CI) (CSF Aβ fragments; 125 mg QD 14 days, B8271004): –82.0 (–83.18, –80.74) % | CSF Aβx-40 percent change from baseline to Day 15 (2-sided 80% CI) (CSF Aβ fragments; 125 mg QD 14 days, B8271004): –81.0 (–82.16, –79.76) % | CSF Aβx-42 percent change from baseline to Day 15 (2-sided 80% CI) (CSF Aβ fragments; 125 mg QD 14 days, B8271004): –81.9 (–82.76, –80.91) % | CSF sAβPPα percent change from baseline to Day 15 (2-sided 80% CI) (CSF Aβ fragments; 125 mg QD 14 days, B8271004): 58.7 (48.89, 69.05) % | CSF sAβPPβ percent change from baseline to Day 15 (2-sided 80% CI) (CSF Aβ fragments; 125 mg QD 14 days, B8271004): –81.3 (–82.21, –80.27) % | CSF Aβ1–38 percent change from baseline to Day 15 (2-sided 80% CI) (CSF Aβ fragments; 275 mg QD 14 days, B8271004): –87.9 (–88.82, –86.98) % | CSF Aβ1–40 percent change from baseline to Day 15 (2-sided 80% CI) (CSF Aβ fragments; 275 mg QD 14 days, B8271004): –92.9 (–93.54, –92.25) % | CSF Aβ1–40 placebo-adjusted percent change from baseline to Day 15 (2-sided 80% CI) (CSF Aβ fragments; 275 mg QD 14 days, B8271004): –92.1 (–93.15, –90.98) % | CSF Aβ1–42 percent change from baseline to Day 15 (2-sided 80% CI) (CSF Aβ fragments; 275 mg QD 14 days, B8271004): –93.6 (–94.22, –92.93) % | CSF Aβ total percent change from baseline to Day 15 (2-sided 80% CI) (CSF Aβ fragments; 275 mg QD 14 days, B8271004): –86.5 (–87.26, –85.74) % | CSF Aβx-38 percent change from baseline to Day 15 (2-sided 80% CI) (CSF Aβ fragments; 275 mg QD 14 days, B8271004): –90.1 (–90.91, –89.23) % | CSF Aβx-40 percent change from baseline to Day 15 (2-sided 80% CI) (CSF Aβ fragments; 275 mg QD 14 days, B8271004): –87.6 (–88.55, –86.62) % | CSF Aβx-42 percent change from baseline to Day 15 (2-sided 80% CI) (CSF Aβ fragments; 275 mg QD 14 days, B8271004): –86.6 (–87.43, –85.76) % | CSF sAβPPα percent change from baseline to Day 15 (2-sided 80% CI) (CSF Aβ fragments; 275 mg QD 14 days, B8271004): 81.7 (67.79, 96.85) % | CSF sAβPPβ percent change from baseline to Day 15 (2-sided 80% CI) (CSF Aβ fragments; 275 mg QD 14 days, B8271004): –84.3 (–85.28, –83.26) % | Maximum observed (placebo-adjusted) reduction in CSF Aβ1–42 (CSF Aβ fragments; 275 mg QD, 24 h after Day 14 dose): ~93% and 92.9% | Maximum observed placebo-adjusted reduction in plasma Aβ1–40, multiple doses (plasma Aβ fragments): 88.3% | Predicted average reduction of CSF Aβ1–40 and Aβ1–42 at steady state (CSF Aβ1–40 and Aβ1–42; 30 mg QD): approximately 60% | Predicted average reduction of CSF Aβ1–40 and Aβ1–42 at steady state (CSF Aβ1–40 and Aβ1–42; 75 mg QD): ~80% | Predicted average reduction of CSF Aβ1–40 and Aβ1–42 at steady state (CSF Aβ1–40 and Aβ1–42; 110 mg QD): ~85% | ALT elevation, one subject ([1]; period 2, Day 7): 2.12 ×ULN | AST elevation, one subject ([1]; period 2, Day 7): 1.23 ×ULN | AST peak, one subject ([1]; period 2, Day 12): 1.75 ×ULN | ALT peak, one subject ([1]; period 2, Day 13): 3.33 ×ULN | Maximum placebo-adjusted mean QTcF change from baseline ([2]; 275 mg QD for 14 days, 90% CI: 4.5, 21.1): 12.8 ms | Maximum placebo-adjusted mean QTcF change from baseline ([2]; single dose 540 mg, 90% CI: 7.6, 22.2): 14.9 ms | Selectivity for BACE1 over BACE2 (BACE1 over BACE 2 [3]): 26.6 fold | Selectivity for BACE1 over BACE2 (BACE1 over BACE 2 [4]): 6.4 fold | Hair color (pigmentation) change (pigmented C57BL/6J mice): not observed; also recorded: did not reveal pigmentation changes | Hair color (pigmentation) change (dogs): did not reveal any evidence of hair color change; also recorded: did not reveal pigmentation changes | Aβ40 and Aβ42 in the brain and CSF (Aβ40 and Aβ42): robust reductions | hERG inhibition (hERG): weak hERG inhibition | CYP3A4/5 inhibition (CYP3A4/5): weak metabolism-dependent inhibitor
